System: Fibroblast
Experiment: Multiplex assay against human fibroblast
Type: toxicity, cell-based
Outline: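 Compound was added to live cells that had been stained at seeding with Hoechst33342, BioTracker Green Microtubule Cytoskeleton Dye, MitoTracker Red and Annexin V Alexa Fluor 680, and imaging followed on a CQ1 microscope at 37°C and 5% CO2. CellPathfinder machine-learning gating divided cells into Hoechst high-intensity objects or normal cells, normal cells into healthy, pyknosed or fragmented nuclei, and pyknosed cells into mitotic or apoptotic. Tubulin, mitochondrial-mass and membrane-permeability phenotypes are per cents of healthy-nucleus cells.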

[1] = 12 h, 1 µM, compound concentration 1 uM, replicate 1
[2] = 12 h, 1 µM, compound concentration 1 uM, replicate 2
[3] = 12 h, 10 µM, compound concentration 10 uM, replicate 1
[4] = 12 h, 10 µM, compound concentration 10 uM, replicate 2
[5] = 24 h, 1 µM, compound concentration 1 uM, replicate 1
[6] = 24 h, 1 µM, compound concentration 1 uM, replicate 2
[7] = 24 h, 10 µM, compound concentration 10 uM, replicate 1
[8] = 24 h, 10 µM, compound concentration 10 uM, replicate 2
[9] = 48 h, 1 µM, compound concentration 1 uM, replicate 1
[10] = 48 h, 1 µM, compound concentration 1 uM, replicate 2
[11] = 48 h, 10 µM, compound concentration 10 uM, replicate 1
[12] = 48 h, 10 µM, compound concentration 10 uM, replicate 2

CC(C)c1noc(N2CCC(COc3ccc(-c4ccc(S(C)(=O)=O)cc4)nc3)CC2)n1 [GSK-1292263]
Population Apoptotic (%) [1]: 65% | Population Fragmented Nuclei (%) [1]: 28% | Population Healthy Nuclei (%) [1]: 45% | Population Hoechst High Intensity Objects (%) [1]: 12% | Population Membrane Permeable-Phenotype (%) [1]: 21% | Population Mitochondria Different-Phenotype (%) [1]: 15% | Population Mitotic Cells (%) [1]: 34% | Population Normal (%) [1]: 87% | Population Pyknosed Nuclei (%) [1]: 25% | Population Tubulin-Different-Phenotype (%) [1]: 49% | Total Cell Count [1]: 128 | Population Apoptotic (%) [2]: 50% | Population Fragmented Nuclei (%) [2]: 12% | Population Healthy Nuclei (%) [2]: 85% | Population Hoechst High Intensity Objects (%) [2]: 2% | Population Membrane Permeable-Phenotype (%) [2]: 3% | Population Mitochondria Different-Phenotype (%) [2]: 4% | Population Mitotic Cells (%) [2]: 50% | Population Normal (%) [2]: 97% | Population Pyknosed Nuclei (%) [2]: 2% | Population Tubulin-Different-Phenotype (%) [2]: 9% | Total Cell Count [2]: 89 | Population Apoptotic (%) [3]: 52% | Population Fragmented Nuclei (%) [3]: 21% | Population Healthy Nuclei (%) [3]: 45% | Population Hoechst High Intensity Objects (%) [3]: 5% | Population Membrane Permeable-Phenotype (%) [3]: 24% | Population Mitochondria Different-Phenotype (%) [3]: 5% | Population Mitotic Cells (%) [3]: 48% | Population Normal (%) [3]: 94% | Population Pyknosed Nuclei (%) [3]: 33% | Population Tubulin-Different-Phenotype (%) [3]: 49% | Total Cell Count [3]: 160 | Population Apoptotic (%) [4]: 42% | Population Fragmented Nuclei (%) [4]: 5% | Population Healthy Nuclei (%) [4]: 83% | Population Membrane Permeable-Phenotype (%) [4]: 3% | Population Mitochondria Different-Phenotype (%) [4]: 10% | Population Mitotic Cells (%) [4]: 57% | Population Pyknosed Nuclei (%) [4]: 10% | Population Tubulin-Different-Phenotype (%) [4]: 15% | Total Cell Count [4]: 76 | Population Apoptotic (%) [5]: 38% | Population Fragmented Nuclei (%) [5]: 27% | Population Healthy Nuclei (%) [5]: 39% | Population Hoechst High Intensity Objects (%) [5]: 8% | Population Membrane Permeable-Phenotype (%) [5]: 39% | Population Mitochondria Different-Phenotype (%) [5]: 12% | Population Mitotic Cells (%) [5]: 61% | Population Normal (%) [5]: 91% | Population Pyknosed Nuclei (%) [5]: 33% | Population Tubulin-Different-Phenotype (%) [5]: 75% | Total Cell Count [5]: 112 | Population Apoptotic (%) [6]: 0% | Population Fragmented Nuclei (%) [6]: 14% | Population Healthy Nuclei (%) [6]: 83% | Population Hoechst High Intensity Objects (%) [6]: 2% | Population Membrane Permeable-Phenotype (%) [6]: 2% | Population Mitochondria Different-Phenotype (%) [6]: 10% | Population Mitotic Cells (%) [6]: 100% | Population Normal (%) [6]: 97% | Population Pyknosed Nuclei (%) [6]: 2% | Population Tubulin-Different-Phenotype (%) [6]: 13% | Total Cell Count [6]: 103 | Population Apoptotic (%) [7]: 52% | Population Fragmented Nuclei (%) [7]: 20% | Population Healthy Nuclei (%) [7]: 45% | Population Hoechst High Intensity Objects (%) [7]: 10% | Population Membrane Permeable-Phenotype (%) [7]: 23% | Population Mitochondria Different-Phenotype (%) [7]: 4% | Population Mitotic Cells (%) [7]: 47% | Population Normal (%) [7]: 89% | Population Pyknosed Nuclei (%) [7]: 34% | Population Tubulin-Different-Phenotype (%) [7]: 70% | Total Cell Count [7]: 178 | Population Apoptotic (%) [8]: 36% | Population Fragmented Nuclei (%) [8]: 7% | Population Healthy Nuclei (%) [8]: 79% | Population Hoechst High Intensity Objects (%) [8]: 4% | Population Membrane Permeable-Phenotype (%) [8]: 7% | Population Mitochondria Different-Phenotype (%) [8]: 12% | Population Mitotic Cells (%) [8]: 63% | Population Normal (%) [8]: 95% | Population Pyknosed Nuclei (%) [8]: 13% | Population Tubulin-Different-Phenotype (%) [8]: 7% | Total Cell Count [8]: 91 | Population Apoptotic (%) [9]: 35% | Population Fragmented Nuclei (%) [9]: 29% | Population Healthy Nuclei (%) [9]: 54% | Population Hoechst High Intensity Objects (%) [9]: 12% | Population Membrane Permeable-Phenotype (%) [9]: 33% | Population Mitochondria Different-Phenotype (%) [9]: 8% | Population Mitotic Cells (%) [9]: 64% | Population Normal (%) [9]: 88% | Population Pyknosed Nuclei (%) [9]: 15% | Population Tubulin-Different-Phenotype (%) [9]: 50% | Total Cell Count [9]: 100 | Population Apoptotic (%) [10]: 0% | Population Fragmented Nuclei (%) [10]: 26% | Population Healthy Nuclei (%) [10]: 73% | Population Hoechst High Intensity Objects (%) [10]: 8% | Population Membrane Permeable-Phenotype (%) [10]: 21% | Population Mitochondria Different-Phenotype (%) [10]: 2% | Population Mitotic Cells (%) [10]: 0% | Population Normal (%) [10]: 91% | Population Pyknosed Nuclei (%) [10]: 0% | Population Tubulin-Different-Phenotype (%) [10]: 48% | Total Cell Count [10]: 70 | Population Apoptotic (%) [11]: 44% | Population Fragmented Nuclei (%) [11]: 27% | Population Healthy Nuclei (%) [11]: 54% | Population Hoechst High Intensity Objects (%) [11]: 14% | Population Membrane Permeable-Phenotype (%) [11]: 29% | Population Mitochondria Different-Phenotype (%) [11]: 4% | Population Mitotic Cells (%) [11]: 55% | Population Normal (%) [11]: 85% | Population Pyknosed Nuclei (%) [11]: 18% | Population Tubulin-Different-Phenotype (%) [11]: 69% | Total Cell Count [11]: 184 | Population Apoptotic (%) [12]: 66% | Population Fragmented Nuclei (%) [12]: 21% | Population Healthy Nuclei (%) [12]: 74% | Population Hoechst High Intensity Objects (%) [12]: 9% | Population Membrane Permeable-Phenotype (%) [12]: 28% | Population Mitochondria Different-Phenotype (%) [12]: 0% | Population Mitotic Cells (%) [12]: 33% | Population Normal (%) [12]: 90% | Population Pyknosed Nuclei (%) [12]: 4% | Population Tubulin-Different-Phenotype (%) [12]: 59% | Total Cell Count [12]: 77

From ChEMBL document CHEMBL4689842, “EUbOPEN Chemogenomics Library wave 1” (2021)
